High-throughput results deposited in PubChem BioAssay by Broad Institute.
Shown are actives, neighbours in structure and some others; about 1.3% of the full set was active somewhere.
SIRT5 inh: inhibitors of human sirtuin-5 desuccinylase | Q9NXA8 | Purified SirT5, succinyl-peptide AMC, trypsin-coupled fluorescence | inhibition, % at 15 µM | actives 1.1% (n = 330,000) | AID 652115; in the data active = inhibition above about 15%
AF4-AF9 inh: blocks AF4 peptide binding to human AF9. AlphaScreen, biotin-AF4 peptide binding to FLAG-AF9. inhibition, % at 10 µM. actives 0.47% (n = 350,000);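 active = every replicate reaching a set inhibition limit, whatever the replicate mean, cut at about 25% in these data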;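 also: 0% = plate neutral control median and 100% = total signal loss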
PDI inh: inhibitors of human protein disulfide isomerase | P07237 | PDI insulin aggregation turbidity, A650, 90 min | inhibition, % at 10 µM | actives 0.052% (n = 350,000);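 active = mean inhibition across replicates of 30% or more, whatever share of single replicates reach that level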
Target sequence (P07237 whole entry, looked up): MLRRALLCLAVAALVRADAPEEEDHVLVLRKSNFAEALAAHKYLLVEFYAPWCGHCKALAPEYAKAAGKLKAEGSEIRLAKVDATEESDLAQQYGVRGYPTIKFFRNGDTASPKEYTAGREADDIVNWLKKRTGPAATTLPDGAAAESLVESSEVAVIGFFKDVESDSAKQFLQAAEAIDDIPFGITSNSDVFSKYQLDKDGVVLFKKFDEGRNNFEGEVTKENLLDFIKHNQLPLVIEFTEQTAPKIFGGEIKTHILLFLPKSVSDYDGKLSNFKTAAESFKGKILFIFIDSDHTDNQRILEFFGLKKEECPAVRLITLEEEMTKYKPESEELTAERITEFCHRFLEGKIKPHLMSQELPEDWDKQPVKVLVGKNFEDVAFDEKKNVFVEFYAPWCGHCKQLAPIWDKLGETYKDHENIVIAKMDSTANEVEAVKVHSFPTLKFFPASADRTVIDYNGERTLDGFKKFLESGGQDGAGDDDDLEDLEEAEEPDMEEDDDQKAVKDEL
FN deposition inh: fibronectin deposition inhibition; AH1F fibroblasts, Alexa488-fibronectin deposition fluorescence, overnight; inhibition, % at 12.6 µM; actives 0.086% (n = 350,000); AID 743247;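 active = mean inhibition across replicates of 30% or more, regardless of how many single replicates reach that level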;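 also: positive control wells lacked labelled fibronectin entirely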
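Measured by – fluorescence 485/525 nm · System – AH1F fibroblast monolayer, labelled fibronectin deposition · Amount – 10000 cells per well · Buffer or medium – serum-reduced DMEM (2% serum) · Doses – single dose, pinned · Also added – fluorescent fibronectin at 24 nM final · Schedule – 1 h cell attachment, overnight exposure to compound and label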
ERp5 inh: blocks human ERp5 reductase activity on insulin; ERp5 insulin aggregation, absorbance 650 nm, 90 min; actives 0.05% (n = 350,000); inhibition, % at 9.99 µM;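 active = mean replicate inhibition above about 25%, with every replicate also reaching it, limit read from the data, passing the limit was not always enough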
* hit, by the source's call; u = inconclusive; x = no result shown; ! = not confirmed by another sample.

SMILES	SIRT5 inh	AF4-AF9 inh	PDI inh	FN deposition inh	ERp5 inh
CC(C)CC#Cc1ccc2c(c1)O[C@H](CN(C)Cc1cccnc1)[C@@H](C)CN([C@@H](C)CO)S2(=O)=O	18*	x	x	-18	6
CCCNC(=O)[C@@H]1[C@@H](CO)[C@@H]2Cn3c(ccc(-c4ccc(OC)cc4)c3=O)[C@@H]2N1CCC	-14	-2	x	x	-2
C[C@H](NC(=O)C[C@@H]1C=C[C@@H](NC(=O)CN2CCOCC2)[C@@H](CO)O1)c1ccccc1	27*!	2	x	2	2
COc1ccc(CN2C(=O)c3cccnc3C2Nc2cc(Cl)ccc2OC)cc1 (stereo unspecified)	0	x	10	5	3
Cc1ccc(CNC(=O)CCS(=O)(=O)c2cc3c(cc2Cl)NC(=O)CO3)o1	-1	-8	x	4	8
O=c1c(O[C@@H]2O[C@H](CO)[C@@H](O)[C@H](O)[C@H]2O)c(-c2ccc(O)cc2)oc2cc(O)cc(O)c12	x	x	37*	x	x
CNc1ncnc2c1ncn2[C@H]1CN(Cc2ccc3c(c2)OCO3)C[C@@H](CO)O1	5	2	-1	-9	5
O=C(O)CC1S/C(=N/N=C/C2CC=CCC2)NC1=O (stereo unspecified)	112*	-1	11	x	-6
Cc1ccc(S(=O)(=O)N2CCOCC2)cc1NC(=O)COC(=O)CNC(=O)c1ccccc1	x	x	0	x	x
Cc1cn([C@H]2C[C@H](O)[C@@H](CNC(=O)[C@@H]3C[C@H](F)CN3)O2)c(=O)[nH]c1=O	-3	0	1	13	1
O=C(Nc1ccc(N2CCN(C(=O)c3ccco3)CC2)cc1)c1ccccc1	19*	-20	1	-9	-7
Cc1c(C(=O)N2CCCC2)sc(NC(=O)c2ccccc2)c1C#N	x	x	0	x	x
COc1ccc(NC(=O)Nc2ccc3c(c2)C(=O)N([C@H](C)CO)C[C@H](C)[C@H](CN(C)Cc2ccc(-c4ccccc4)cc2)O3)cc1	13	2	x	x	-6
CCN1C(=O)NC(c2ccccc2)C1=O (stereo unspecified)	-4	-4	-5	-6	5
CCC(C)n1cnc2c(c1=O)c1nc3ccccc3nc1n2Cc1ccccc1OC (stereo unspecified)	x	x	-2	x	x
O=C(c1cccnc1)N1CCCCN2[C@H](CO)[C@@H](c3ccc(C#Cc4ccccn4)cc3)[C@@H]2C1	31*	-10	x	x	3
CC(=O)N1N=C(N)SC12CCCC2	20*	0	2	5	0
COCCN(CC(=O)Oc1ccccc1P(=O)(OC)OC)Cc1ccccc1	4	-3	-18	4	5
Cc1ccc2nc(/C(C#N)=C/c3ccc(O)c(O)c3)[nH]c2c1	20*	0	9	-8	0
C[C@H](CO)N1C[C@H](C)[C@@H](CN(C)Cc2ccc(Cl)c(Cl)c2)OCCCC[C@H](C)Oc2ccc(NC(=O)NC3CCCCC3)cc2C1=O	3	0	x	x	3
CCOc1cc(/C=C2\SC(=S)N(C(C(=O)O)c3ccccc3)C2=O)ccc1O (stereo unspecified)	11	1	35*	7	0
CCc1ccc(-c2cc(C)no2)cc1S(=O)(=O)NCc1ccco1	3	1	11	-7	5
C[C@H](CO)N1C[C@H](C)[C@@H](CN(C)Cc2ccc(Oc3ccccc3)cc2)Oc2ccc(N(C)C)cc2CC1=O	2	72*	x	1	-4
Cn1c(SCC(=O)Nc2cccc3ccccc23)nc(O)cc1=O	x	x	8	-4	x
COc1cc(C(=O)N2CCNCC2)cc(OC)c1OC	21*	0	3	-3	3
SMILES	SIRT5 inh	AF4-AF9 inh	PDI inh	FN deposition inh	ERp5 inh
CC(/C=C1\SC(=S)N(c2ccc(C(=O)O)cc2)C1=O)=C\c1ccccc1	34*	5	1	2	u
Cc1nc(S(=O)(=O)N(C)Cc2ccccc2)c(C#N)c(C)c1Cl	17*	x	-6	-3	-6
C[C@@H]1CCCCO[C@@H](CN(C)C(=O)CCC(F)(F)F)[C@H](C)CN([C@@H](C)CO)C(=O)c2cc(NS(=O)(=O)c3ccc(Cl)cc3)ccc2O1	13	-2	x	-2	64*
CN1C(=O)c2cc(NS(=O)(=O)c3ccc(Cl)cc3)ccc2OC[C@@H]2O[C@@H](CC(=O)N3CCc4ccccc4C3)CC[C@@H]21	8	-1	x	-6	-5
O=C1COc2ccc(C(=O)COC(=O)c3ccc4ccccc4n3)cc2N1	x	x	6	x	x
COCCCNc1ncnc2c1sc1nc(-c3ccco3)c3c(c12)CC(C)(C)OC3	19*	-8	-2	0	0
COC(=O)C1C=CC(OC2OC(COC(C)=O)C(OC(C)=O)C(OC(C)=O)C2OC(C)=O)n2c(=O)n(-c3ccccc3)c(=O)n21 (stereo unspecified)	-2	0	-3	4	-5
Cc1ccc(N(C(=O)c2csnn2)C(C(=O)NC2CCCC2)c2ccncc2)c(C)c1 (stereo unspecified)	-2	1	0	-1	1
Cc1c(C(=O)N(Cc2ccccc2)C2CCS(=O)(=O)C2)oc2ccccc12 (stereo unspecified)	16*	u	x	6	-4
CN(C)C(=O)C[C@H]1C[C@H]2c3cc(NS(C)(=O)=O)ccc3O[C@H]2[C@H](CO)O1	-14	0	x	12	68*
O=C(COC(=O)CSc1ccc([N+](=O)[O-])cc1)NCc1cccs1	15*	-5	0	7	-4
C[C@@H]1CN([C@@H](C)CO)C(=O)c2cccc(NC(=O)C3CC3)c2O[C@@H]1CN(C)Cc1ccc(C(=O)Nc2ccccc2N)cc1	17*	4	x	x	-4
Cc1ccc2nc(C(=O)N3CCCC(Nc4ccc(F)cc4)C3)cn2c1 (stereo unspecified)	-2	0	12	x	-2
COCCN(C(=O)COC(=O)CSc1cc(C)ccc1C)c1c(N)n(Cc2ccccc2)c(=O)[nH]c1=O	x	-2	-10	13	-1
C[C@H](CO)N1C[C@H](C)[C@@H](CN(C)Cc2ccc3c(c2)OCO3)Oc2cc(-c3cccc(C(=O)N(C)C)c3)ccc2S1(=O)=O	18*	1	x	x	-9
O=C(NCc1ccccc1Cl)/C(=C\c1cccnc1)NC(=O)c1ccccc1	-1	-4	-7	-11	6
CO[C@@H]1CN(C)C(=O)c2cc(NC(=O)c3nc4ccccc4s3)ccc2OC[C@H](C)NC[C@@H]1C	1	0	x	-2	13
COc1ccc(Nc2nc(NC(C)(C)C)nc(N3CCCC3)n2)c(OC)c1	x	x	-3	6	x
COCCn1c(SCC(=O)Nc2cc(C)on2)nnc1-c1ccccc1	0	34*	2	5	9
C[C@H](CO)N1C[C@H](C)[C@H](CN(C)C(=O)c2cccc(F)c2)Oc2ncc(-c3ccccc3)cc2C1=O	x	x	x	34*	x
CCN=C1SC(C(=O)Nc2cccc(Cl)c2)CC(=O)N1CC (stereo unspecified)	-5	1	-2	10	-7
C[C@H](CO)N1C[C@H](C)[C@H](CN(C)Cc2ccc(Oc3ccccc3)cc2)Oc2ccc(NC(=O)CCCCCC(=O)Nc3ccccc3N)cc2CC1=O	30*	2	x	x	-3
Cc1ccc(-c2csc(=Nc3cccnc3)n2CCCn2ccnc2)cc1C	2	37*	12	-2	2
Nc1nc(CSc2ccccc2)nc(N2CCCCC2)n1	2	0	3	4	-4
O=C(NC(=S)NNC(=O)c1ccc(Cl)cc1Cl)c1cccnc1	x	x	7	12	x
